Measured values as given in ChEMBL document CHEMBL1126988, “Quinolone antibacterials containing the new 7-[3-(1-aminoethyl)-1- pyrrolidinyl] side chain: the effects of the 1-aminoethyl moiety and its stereochemical configurations on potency and in vivo efficacy” (J Med Chem, 1993).
pIC50: −log10 of the molar value. In brackets after ≈: the same amount, converted by molar mass.

How the values were obtained:
Enterococcus faecalis [1] = assay: Minimum inhibitory concentration was evaluated in vitro against Enterococcus faecalis MGH-2; assay type: functional
Method in brief: (§1)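 Standard microtitration broth assay against a panel of 10 Gram-positive and Gram-negative organisms. MIC read in µg/mL and averaged over multiple experiments.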

Klebsiella pneumoniae = assay: Minimum inhibitory concentration was evaluated in vitro against Klebsiella pneumoniae MGH2; assay type: functional; method in brief: as §1
Streptococcus pneumoniae [2] = assay: Minimum inhibitory concentration was evaluated in vitro against Streptococcus pneumoniae SV-1; assay type: functional; method in brief: as §1
Mus musculus [3] = species on record: Mus musculus; assay: Compounds were evaluated for phototoxicity no-effect dose in mouse; assay type: functional
Method in brief: (§2)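 Depilated female CD-1 mice, five per dose plus controls. Animals are dosed orally and then exposed daily to UV-A (320–400 nm) for 3 h, for up to 4 days or until a definite positive response. Redness or erythema relative to controls, read 24 h after irradiation, counts as positive. Reported as the highest dose with no effect (mg/kg).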

Staphylococcus aureus [4] = assay: Minimum inhibitory concentration was evaluated in vitro against Staphylococcus aureus H 228; assay type: functional; method in brief: as §1
Providencia rettgeri = assay: Minimum inhibitory concentration was evaluated in vitro against Providencia rettgeri M1771; assay type: functional; method in brief: as §1
Escherichia coli [5] = assay: Antibacterial activity against Escherichia coli Vogel after subcutaneous administration in mouse; assay type: functional; conditions: for ED50: Escherichia coli, sc, read-out: PD50
Escherichia coli [6] = assay: Antibacterial activity in vitro against Escherichia coli Vogel; assay type: functional; method in brief: as §1
Staphylococcus aureus [7] = assay: Minimum inhibitory concentration was evaluated in vitro against Staphylococcus aureus UC 76; assay type: functional; method in brief: as §1
Pseudomonas aeruginosa = assay: Minimum inhibitory concentration was evaluated in vitro against Pseudomonas aeruginosa UI-18; assay type: functional; method in brief: as §1
Streptococcus pyogenes [8] = assay: Antibacterial activity expressed as Minimum inhibitory concentration was evaluated in vitro against Streptococcus pyogenes C 203; assay type: functional; method in brief: as §1
Streptococcus pyogenes [9] = assay: Compounds were evaluated in vivo for antibacterial activity for mouse protection against Streptococcus pyogenes C 203 after oral administration; assay type: functional; conditions: for ED50: Streptococcus pyogenes, C 203, po, read-out: PD50
Enterobacter cloacae = assay: Minimum inhibitory concentration in vitro against Enterobacter cloacae MA 2646; assay type: functional
[10] = Clonogenic cytotoxicity against hamster V-79 cells; assay type: functional, Cricetulus griseus, V79
Method in brief: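 Chinese hamster V-79 cells grown overnight, then drug-treated for 3 h at 37 °C. Medium is replaced with fresh medium and cells are incubated 5 days to allow colony formation. IC50 (µg/mL) is the concentration inhibiting colony formation by 50% relative to control.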

Escherichia coli [11] = assay: Antibacterial activity against Escherichia coli Vogel after oral administration in mouse; assay type: functional; conditions: for ED50: Escherichia coli, po, read-out: PD50
DNA gyrase = DNA gyrase (Escherichia coli, UniProt P0AES4+P0AES6); assay: Inhibition against DNA gyrase; assay type: protein-complex assay
Streptococcus pyogenes [12] = assay: Antibacterial activity measured as mouse protection against Streptococcus pyogenes C 203 after subcutaneous administration; assay type: functional; conditions: for ED50: Streptococcus pyogenes, C 203, sc, read-out: PD50
Mus musculus [13] = species on record: Mus musculus; assay: Compound was evaluated for phototoxicity no-effect dose in mouse; assay type: functional; method in brief: as §2
Streptococcus pyogenes [14] = assay: Compound was evaluated in vivo for antibacterial activity for mouse protection against Streptococcus pyogenes C 203 after subcutaneous administration; assay type: functional; conditions: sc, read-out: PD50
Streptococcus pyogenes [15] = assay: Minimum inhibitory concentration was evaluated in vitro against Streptococcus pyogenes C 203; assay type: functional; method in brief: as §1
Enterococcus faecalis [16] = assay: Antibacterial activity expressed as Minimum inhibitory concentration was evaluated in vitro against Enterococcus faecalis MGH-2; assay type: functional; method in brief: as §1
Mus musculus [17] = species on record: Mus musculus; assay: Compounds were evaluated for phototoxicity in mouse and phototoxicity no-effect dose was reported; assay type: functional; method in brief: as §2
Streptococcus pneumoniae [18] = assay: Antibacterial activity expressed as Minimum inhibitory concentration was evaluated in vitro against Streptococcus pneumoniae SV-1; assay type: functional
Method in brief: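 Standard microtitration broth MIC (μg/mL), averaged from multiple experiments; one of a 10-organism Gram-positive/Gram-negative panel.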

Mus musculus [19] = species on record: Mus musculus; assay: Compounds was evaluated for phototoxicity no-effect dose in mouse; assay type: functional; method in brief: as §2
[20] = Enterococcus faecalis, read-out: MIC
[21] = Klebsiella pneumoniae, read-out: MIC
[22] = Streptococcus pneumoniae, read-out: MIC
[23] = Staphylococcus aureus, read-out: MIC
[24] = Providencia rettgeri, read-out: MIC
[25] = Escherichia coli, read-out: MIC
[26] = Pseudomonas aeruginosa, read-out: MIC
[27] = Enterobacter cloacae, read-out: MIC
[28] = Streptococcus pyogenes, read-out: MIC

| SMILES | MIC (Enterococcus faecalis [1]; [20]) [µg/mL] | MIC (Klebsiella pneumoniae; [21]) [µg/mL] | MIC (Streptococcus pneumoniae [2]; [22]) [µg/mL] | MIC (Staphylococcus aureus [4]; [23]) [µg/mL] | MIC (Providencia rettgeri; [24]) [µg/mL] | ED50 (Escherichia coli [5]) [mg/kg] | MIC (Escherichia coli [6]; [25]) [µg/mL] | MIC (Staphylococcus aureus [7]; [23]) [µg/mL] | MIC (Pseudomonas aeruginosa; [26]) [µg/mL] | ED50 (Streptococcus pyogenes [9]) [mg/kg] | MIC (Enterobacter cloacae; [27]) [µg/mL] | Cytotoxicity [10] [µg/mL] | pIC50 (DNA gyrase) | ED50 (Streptococcus pyogenes [12]) [mg/kg] | MIC (Streptococcus pneumoniae [2]) [µg/mL] | MIC (Staphylococcus aureus [7]) [µg/mL] | PD50 (Streptococcus pyogenes [9]) [mg/kg] | MIC (Streptococcus pyogenes [15]) [µg/mL] | ED50 (Escherichia coli [11]) [mg/kg] | MIC (Streptococcus pyogenes [15]; [28]) [µg/mL] | further results |
| --- | --- | --- | --- | --- | --- | --- | --- | --- | --- | --- | --- | --- | --- | --- | --- | --- | --- | --- | --- | --- | --- |
| C[C@@H](N)[C@H]1CCN(c2nc3c(cc2F)c(=O)c(C(=O)O)cn3-c2ccc(F)cc2F)C1 (racemic) | 0.025 (≈ 0.0578 µM) | 0.2 (≈ 0.463 µM) | 0.006 (≈ 0.0139 µM) | 0.05 (≈ 0.116 µM) | 0.4 (≈ 0.925 µM) | 1 | 0.1 (≈ 0.231 µM) | 0.006 (≈ 0.0139 µM) | 0.8 (≈ 1.85 µM) | 1 | 0.2 (≈ 0.463 µM) | 280 | 5.94 | 1 |  |  |  |  |  |  | Dose (Mus musculus [3]): >100 mg/kg; MIC (Streptococcus pyogenes [8]): 0.006 µg/mL (≈ 0.0139 µM); PD50 (Escherichia coli [11]): 3 mg/kg |
| C[C@@H](N)[C@H]1CCN(c2nc3c(cc2F)c(=O)c(C(=O)O)cn3C2CC2)C1 (mixture of isomers) |  |  |  |  |  |  |  |  |  |  |  | 33 | 5.68 |  | 0.003 | 0.003 | 3 | 0.013 |  |  | MIC (Enterococcus faecalis [1]): 0.013 µg/mL; MIC (Klebsiella pneumoniae): 0.05 µg/mL; MIC (Staphylococcus aureus [4]): 0.025 µg/mL; MIC (Providencia rettgeri): 0.1 µg/mL; PD50 (Escherichia coli [5]): 0.4 mg/kg; Dose (Mus musculus [13]): 30 mg/kg; MIC (Escherichia coli [6]): 0.025 µg/mL; MIC (Pseudomonas aeruginosa): 0.4 µg/mL; ED50 (Streptococcus pyogenes [14]): 1 mg/kg; MIC (Enterobacter cloacae): 0.05 µg/mL; PD50 (Escherichia coli [11]): 2 mg/kg |
| CCn1cc(C(=O)O)c(=O)c2cc(F)c(N3CC[C@@H]([C@@H](C)N)C3)c(F)c21 |  | 0.2 (≈ 0.547 µM) | 0.05 (≈ 0.137 µM) | 0.1 (≈ 0.274 µM) | 0.4 (≈ 1.09 µM) | 2 | 0.1 (≈ 0.274 µM) | 0.025 (≈ 0.0684 µM) | 1.6 (≈ 4.38 µM) | 19 | 0.1 (≈ 0.274 µM) |  |  | 2 |  |  |  |  | 15 | 0.05 (≈ 0.137 µM) | MIC (Enterococcus faecalis [16]): 0.1 µg/mL (≈ 0.274 µM) |
| CN[C@H](C)[C@H]1CCN(c2cc3c(cc2F)c(=O)c(C(=O)O)cn3C2CC2)C1 (mixture of isomers) |  |  |  |  |  | 1 |  |  |  |  |  | 180 |  |  | 0.05 | 0.05 | 7 | 0.05 | 7 |  | MIC (Enterococcus faecalis [1]): 0.1 µg/mL; MIC (Klebsiella pneumoniae): 0.4 µg/mL; MIC (Staphylococcus aureus [4]): 0.2 µg/mL; MIC (Providencia rettgeri): 0.8 µg/mL; Phototoxicity (Mus musculus [17]): 100 mg/kg; MIC (Escherichia coli [6]): 0.2 µg/mL; MIC (Pseudomonas aeruginosa): 1.6 µg/mL; MIC (Enterobacter cloacae): 0.2 µg/mL; PD50 (Streptococcus pyogenes [12]): 1 mg/kg |
| NC1CCN(c2nc3c(cc2F)c(=O)c(C(=O)O)cn3C2CC2)C1 (stereo not given) | 0.2 (≈ 0.602 µM) | 0.025 (≈ 0.0752 µM) |  | 0.2 (≈ 0.602 µM) | 0.05 (≈ 0.15 µM) | 0.6 | 0.013 (≈ 0.0391 µM) | 0.013 (≈ 0.0391 µM) | 0.1 (≈ 0.301 µM) | 32 | 0.025 (≈ 0.0752 µM) | 98 | 5.65 | 14 |  |  |  |  | 2 | 0.2 (≈ 0.602 µM) | MIC (Streptococcus pneumoniae [18]): 0.2 µg/mL (≈ 0.602 µM); Dose (Mus musculus [13]): >100 mg/kg |
| CN[C@@H](C)[C@@H]1CCN(c2nc3c(cc2F)c(=O)c(C(=O)O)cn3C2CC2)C1 (mixture of isomers) | 0.1 | 0.2 |  | 0.1 | 0.4 |  | 0.1 |  | 1.6 |  | 0.1 | 130 |  |  | 0.013 | 0.013 | 2 | 0.025 |  |  | Dose (Mus musculus [19]): 18 mg/kg; PD50 (Streptococcus pyogenes [12]): 2 mg/kg |
| CCN[C@H](C)[C@H]1CCN(c2c(F)cc3c(=O)c(C(=O)O)cn(C4CC4)c3c2C(F)(F)F)C1 (racemic) | 0.1 (≈ 0.22 µM) | 1.6 (≈ 3.51 µM) | 0.013 (≈ 0.0285 µM) | 0.05 (≈ 0.11 µM) | 1.6 (≈ 3.51 µM) | 3 | 0.8 (≈ 1.76 µM) | 0.013 (≈ 0.0285 µM) | 6.3 (≈ 13.8 µM) | 0.7 | 0.4 (≈ 0.878 µM) |  | 5.71 | 0.5 |  |  |  |  | 5 | 0.025 (≈ 0.0549 µM) |  |
